In series [1] the test system is Rattus norvegicus. The experiment in a line: Increase in uterine weight in po dosed ovariectomized rat osteopenia model administered daily measured after 2 weeks. Type of series: functional, organism-based.
Series [2] has as its system Rattus norvegicus. In words: Decrease in bone resorption in ovariectomized rat assessed as decrease in urine deoxypyridinoline level at 0.1 mg/kg, po administered daily measured after 2 weeks. Type of series: functional, organism-based. Set-up: dose 0.1 mg/kg. The method in brief: (§1)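 Adult (>6 months) female rats, housed singly on a casein-based diet, ovariectomized under sterile conditions and anesthesia; 6-14 per group. From 24 h after surgery, daily oral gavage of an aqueous suspension in 0.5% Methocel for 2 or 6 weeks. […] Urine deoxypyridinoline measured as bone-resorption marker.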

The target of series [3] is Estrogen receptor beta (Homo sapiens, UniProt Q92731). In words: Inhibition of fluormone ES2 binding to estrogen receptor beta after 1 hr by fluorescence polarization assay.
Series [4] concerns the target T1, Estrogen receptor (Homo sapiens, UniProt P03372).
T1 sequence (P03372 whole entry): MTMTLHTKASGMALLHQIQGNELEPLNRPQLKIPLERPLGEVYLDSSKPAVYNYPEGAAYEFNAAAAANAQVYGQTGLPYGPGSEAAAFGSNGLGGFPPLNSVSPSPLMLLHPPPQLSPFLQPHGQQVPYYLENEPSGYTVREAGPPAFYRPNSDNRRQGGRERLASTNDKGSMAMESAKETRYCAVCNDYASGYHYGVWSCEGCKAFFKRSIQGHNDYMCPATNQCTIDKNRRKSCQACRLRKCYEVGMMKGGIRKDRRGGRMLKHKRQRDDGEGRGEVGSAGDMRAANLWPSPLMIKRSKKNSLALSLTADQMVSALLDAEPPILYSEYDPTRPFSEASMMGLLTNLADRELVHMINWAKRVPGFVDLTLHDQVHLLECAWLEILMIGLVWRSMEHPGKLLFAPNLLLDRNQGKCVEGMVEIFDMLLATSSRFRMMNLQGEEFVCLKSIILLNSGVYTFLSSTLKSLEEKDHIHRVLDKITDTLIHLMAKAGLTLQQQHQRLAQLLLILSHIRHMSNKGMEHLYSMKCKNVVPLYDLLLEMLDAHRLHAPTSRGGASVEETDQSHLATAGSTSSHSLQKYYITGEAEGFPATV
In words: Displacement of radiolabeled estrogen from estrogen receptor alpha by scintillation counting.

The target in series [5] is T1, Estrogen receptor. The experiment in a line: Antagonist activity at estrogen receptor in human Ishikawa cells assessed as 17-beta-estradiol-induced alkaline phosphatase activity after 3 days by chemiluminescence assay. Format: functional, cell-based.
The species entered for series [6] is Rattus norvegicus. In words: animal or person. The settings on record: Uterus, 72 h, route oral. Format: functional.
A short description of series [7]: Oral bioavailability in rat at 10 mg/kg administered as single dose by LC-MS/MS analysis. Format: ADME, organism-based. The settings on record: in vivo. Summed up:
(§2)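 Single-dose rat pharmacokinetics. IV dosing at 1-3 mg/kg as a solution in 10% β-cyclodextrin; oral gavage at 10 mg/kg as a uniform suspension in 0.5% methylcellulose. Blood (0.5 mL) collected into heparinized tubes by orbital sinus puncture after dosing. Plasma extracted into acetonitrile with an internal standard and analysed by LC-MS-MS against standards to obtain PK parameters.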

Series [8] is described as follows: Cmax in rats after 10 mg/kg oral dose. Type of series: ADME, organism-based. Set-up: dose 10 mg/kg, route oral. The settings on record: rat, in vivo. The method in brief: as §2
A short description of series [9]: Tmax in rat at 10 mg/kg, po administered as single dose by LC-MS/MS analysis. On the set-up: dose 10 mg/kg, route oral. Format: ADME, organism-based. The settings on record: in vivo. The method in brief: as §2
The nature of series [10]: Half life in rat at 10 mg/kg, po administered as single dose by LC-MS/MS analysis. Type of series: ADME, organism-based. On the set-up: dose 10 mg/kg, route oral. As to conditions: in vivo. Summed up:
as §2

A short description of series [11]: AUC in rat at 10 mg/kg, po administered as single dose by LC-MS/MS analysis. Format: ADME, organism-based. Set-up: dose 10 mg/kg, route oral. As to conditions: plasma. The method in brief: as §2
Series [12] has as its system Rattus norvegicus. In words: Metabolite Cmax in rats after 10 mg/kg JNJ-1968990 oral dose. Format: ADME, organism-based. On the set-up: dose 10 mg/kg, route oral. The settings on record: in vivo. The method in brief: as §2
The test system of series [13] is Rattus norvegicus. The experiment in a line: Metabolic stability in rat assessed as (R)-5-[4-(2-Dimethylamino-ethoxy)-phenyl]-11,12-dihydro-5H-6,13-dioxa-benzo[3,4]cyclohepta[1,2-a]naphthalene-2,8-diol Tmax at 10 mg/kg, po administered as single dose by LC-MS/MS analysis. Type of series: ADME, organism-based. On the set-up: dose 10 mg/kg, route oral. As to conditions: in vivo. The method in brief: as §2

Series [14] concerns Rattus norvegicus. In words: Metabolite Cmax in rats after 10 mg/kg JNJ-26529126 oral dose. Format: ADME, organism-based. On the set-up: dose 10 mg/kg, route oral. As to conditions: in vivo. The method in brief: as §2
Series [15] concerns Rattus norvegicus. In words: Metabolic stability in rat assessed as (R)-5-[4-(2-Dimethylamino-ethoxy)-phenyl]-11,12-dihydro-5H-6,13-dioxa-benzo[3,4]cyclohepta[1,2-a]naphthalene-2,8-diol Tmax at 2 mg/kg, iv administered as single dose by LC-MS/MS analysis. Type of series: ADME, organism-based. On the set-up: dose 2 mg/kg, route intravenous. As to conditions: in vivo. The method in brief:
as §2

Series [16] has as its system Rattus norvegicus. The experiment in a line: Metabolite Cmax in rats after 10 mg/kg JNJ-26529152 oral dose. Type of series: ADME, organism-based. Set-up: dose 10 mg/kg, route oral. As to conditions: in vivo. Summed up:
as §2

For series [17], the system named is Rattus norvegicus. The experiment in a line: Metabolite Cmax in rats after 2 mg/kg JNJ-1968990 intravenous dose. As to conditions: in vivo. Type of series: ADME, organism-based. On the set-up: dose 2 mg/kg, route intravenous. The method in brief:
as §2

For series [18], the system named is Rattus norvegicus. The experiment in a line: Estrogenic activity in ovariectomized rat assessed as minor increase in uterine epithelial thickness at 0.1 to 1 mg/kg, po administered daily measured after 6 week by immunohistochemical analysis. Type of series: functional, organism-based.
Series [19] concerns Rattus norvegicus. In words: Decrease in bone resorption in ovariectomized rat assessed as decrease in urine deoxypyridinoline level at 0.1 to 1 mg/kg, po administered daily measured after 2 weeks. Type of series: functional, organism-based. The method in brief:
as §1

Series [20] has as its system Rattus norvegicus. In words: Decrease in plasma cholesterol level in po dosed ovariectomized rat osteopenia model administered daily measured after 2 weeks. Format: functional, organism-based.
Series [21] relates to Rattus norvegicus. The experiment in a line: Metabolic stability in rat assessed as 8-Methoxy-6R-(-)-[4-(2-piperidin-1-ylethoxy)phenyl]-11,12-dihydro-5H-6,13-dioxabenzo[3,4]cyclohepta-[1,2-a]naphthalen-2-ol Tmax at 10 mg/kg, po administered as single dose by LC-MS/MS analysis. Format: ADME, organism-based. On the set-up: dose 10 mg/kg, route oral. The settings on record: in vivo. Summed up: as §2

Series [22] has as its system Rattus norvegicus. In words: Metabolic stability in rat assessed as 8-Methoxy-6R-(-)-[4-(2-piperidin-1-ylethoxy)phenyl]-11,12-dihydro-5H-6,13-dioxabenzo[3,4]cyclohepta-[1,2-a]naphthalen-2-ol Tmax at 2 mg/kg, iv administered as single dose by LC-MS/MS analysis. Type of series: ADME, organism-based. Set-up: dose 2 mg/kg, route intravenous. The settings on record: in vivo. The method in brief:
as §2

Each structure is given as a SMILES string. The source made the active and inactive calls. The rule behind the calls is not given here.

Chain of Estrogen receptor beta (Q92731 whole entry): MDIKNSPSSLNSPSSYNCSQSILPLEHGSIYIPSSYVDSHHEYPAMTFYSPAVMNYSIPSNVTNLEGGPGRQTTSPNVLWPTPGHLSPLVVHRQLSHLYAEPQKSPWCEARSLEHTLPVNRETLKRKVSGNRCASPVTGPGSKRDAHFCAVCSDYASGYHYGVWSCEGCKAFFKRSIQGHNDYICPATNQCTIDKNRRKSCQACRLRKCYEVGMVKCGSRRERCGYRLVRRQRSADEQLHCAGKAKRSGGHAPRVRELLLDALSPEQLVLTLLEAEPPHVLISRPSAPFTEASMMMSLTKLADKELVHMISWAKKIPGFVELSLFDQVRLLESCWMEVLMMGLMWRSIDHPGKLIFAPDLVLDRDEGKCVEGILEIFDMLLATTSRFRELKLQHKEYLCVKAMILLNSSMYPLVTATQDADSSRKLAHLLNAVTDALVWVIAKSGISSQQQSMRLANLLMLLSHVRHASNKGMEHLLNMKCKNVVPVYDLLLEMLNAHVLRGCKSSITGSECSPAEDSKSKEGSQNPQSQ

Consider `Oc1ccc2c(c1)O[C@H](c1ccc(OCCN3CCCCC3)cc1)C1=C2CCOc2cc(O)ccc21`, for which the outcome in series [1] was inactive. Also, the outcome in [2] was Active. Further, the IC50 in series [3] worked out at 21 nM; in [4], 1.1 nM; in series [5] it was 0.2 nM. Further, the inhibition in vivo at 1 mg/kg in [6] was determined as 135%. For the same compound, the bioavailability in series [7] worked out at 11%. In series [8], the highest level (Cmax) was 91 ng/mL. The Tmax was determined as 5 h in series [9], 6 h in series [13] and 8 h in [15]. The half-life in [10] is 4.8 h. Besides, the AUC in series [11] came to 1010 ng·h/mL. Further, the Cmax_metabolite in series [12] was found to be 3.9 ng/mL; in series [14] it was 14 ng/mL; in [16], 12 ng/mL; in series [17] it was 1.6 ng/mL.
In the case of `COc1ccc2c(c1)O[C@H](c1ccc(OCCN3CCCCC3)cc1)C1=C2CCOc2cc(O)ccc21`, the result in [1] was inactive. For the same compound, the outcome in [18], in series [19] and in series [20] was Active. Besides, the IC50 in series [3] was found to be 7 nM; in series [4], 9 nM; in series [5] it was 259 nM. Moreover, in series [6], the inhibition in vivo at 1 mg/kg was 99%. This compound also returned a bioavailability in [7] of 58%. For the same compound, in series [8], the Cmax came out at 219 ng/mL. For the same compound, the results for the Tmax in series [9], in series [21] and in [22] were 6 h, 6 h and 8 h, respectively. Moreover, the half-life in [10] was 19.8 h. The area under the curve (AUC) in series [11] came out at 6920 ng·h/mL. Further, the Cmax_metabolite was found to be 33.3 ng/mL in series [12] and 7.6 ng/mL in series [17].

The values above are taken from ChEMBL document CHEMBL1153760, “Identification and structure-activity relationships of chromene-derived selective estrogen receptor modulators for treatment of postmenopausal symptoms” (J Med Chem, 2009).
